Rows were chosen to be rich in hits. Some 3.1% of all compounds tested hit in one or more screens of this group.
Cneo AK release: causes C. neoformans cell lysis | adenylate kinase release luminescence, 4 h; normalised: neutral wells 0, clomiphene wells 100 | lysis activity, % at 15 µM | actives 0.2% (n = 360,000) | AID 651654;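 active = mean lysis activity across replicates of at least 80%, whatever share of replicates individually reach that level; inactive = mean lysis activity below 80%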
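Test system: log-phase Cryptococcus neoformans yeast cells; Quantity: yeast cell density of 5 × 10^6 cells/mL; Buffer or medium: YPD; Doses: single compound concentration per well; Timing: 4 h at 37 °C static, read 1 h later; Measured by: AK luminescence; Read-out basis: lysis from increased AK signal; Control set: Clomiphene as positive control.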
miR-122 sensor: blocks miR-122 activity in Huh7 sensor cells. Huh7 miR-122 Renilla luciferase sensor, 48 h; neutral wells = 0, positive control = 100. activation (reporter increase), % at 12.5 µM. actives 0.3% (n = 340,000);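 active = mean replicate activation score at least 90 and every replicate individually at or above 90; inconclusive = only one of the two criteria met; inactive = neither criterion met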;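 also: higher luciferase means less miR-122 activity so hits act as miR-122 inhibitors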
INS-1E GSIS act: primary screen for activators of insulin secretion dependent on glucose, INS-1E cells, GLuc reporter luminescence. INS-1E GLuc reporter insulin secretion, 2-3 h. activation, % at 16.6 µM. actives 0.61% (n = 370,000). AID 743287;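 active = lowest replicate activation of at least 40%, so every replicate reaches that level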
Env fusion inh: inhibitors of HIV Env-mediated cell fusion | actives 1.1% (n = 360,000) | AID 651610 | inhibition, % at 12.3 µM | HeLa-JRFL Env/CEM21 cell fusion, luciferase;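 active = mean replicate inhibition score of at least 50 and every replicate individually at or above 50; inconclusive = only one of the two criteria met; inactive = mean below 50 and not all replicates reaching 50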
Ecoli rRNA inh: selective bacterial rRNA inhibition in E. coli; E. coli WT GFP vs humanized-ribosome RFP mutants, fluorescence, 24 h; active compounds read low; DMSO median 0, no signal -100; GFP signal change (wild-type ribosome), % (no concentration beside the values); actives 1.6% (n = 350,000); AID 720706;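 active = significant combined selectivity score with lowered wild-type GFP, culture density cut under 30%, mutant RFP and density less affected; inactive = any of these conditions unmet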
CFTR F508del cor: CFTR F508del correction in bronchial cells | CFBE cells, YFP halide quenching; stimulated with forskolin plus potentiator P3; % fluorescence drop versus neutral controls | activity (quench increase), % at 7.58 µM | actives 0.36% (n = 350,000);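 active = mean added fluorescence quench of at least 8% versus neutral control, with both replicates also reaching 8%; inconclusive = only one of the mean or replicate conditions met; inactive = mean below 8% and not both replicates reaching 8%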;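 also: cells transiently co-express mutant CFTR-F508del with the halide-sensitive YFP; corrector assay measuring rescue of mutant channel to the surface after 24 h compound exposure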
A number is an active result.

`COc1ccccc1Nc1c2c(nc3ccccc13)CCC2` gave Cneo AK release inactive, miR-122 sensor inactive, INS-1E GSIS act inactive, Env fusion inh inactive, Ecoli rRNA inh inactive and CFTR F508del cor 9.8.
`O=C(CSc1nnc(C2CC2)n1C1CC1)c1ccc(Br)s1` gave Cneo AK release inactive, miR-122 sensor inactive, INS-1E GSIS act inactive, Env fusion inh inactive, Ecoli rRNA inh -28.4 and CFTR F508del cor inactive.
C[C@@H]1CN([C@H](C)CO)C(=O)c2cc(NC(=O)Nc3cccc4ccccc34)ccc2O[C@@H](C)CCCCO[C@@H]1CN(C)S(=O)(=O)c1ccccc1 was read as INS-1E GSIS act inactive and Ecoli rRNA inh inactive.
For CCn1c2ccccc2c2cc(/C=N/n3c(-c4cc(C)[nH]n4)n[nH]c3=S)ccc21 the results were INS-1E GSIS act inactive, Env fusion inh inactive, Ecoli rRNA inh -30.7 and CFTR F508del cor inactive.
For C[C@H](CO)N1C[C@H](C)[C@@H](CN(C)C(=O)Nc2ccc3c(c2)OCO3)Oc2c(NS(C)(=O)=O)cccc2C1=O the results were Cneo AK release inactive, miR-122 sensor inactive, INS-1E GSIS act inactive, Env fusion inh inactive, Ecoli rRNA inh inactive and CFTR F508del cor inactive.
CCOC(=O)c1cnc2c(cnn2C)c1Oc1ccc(OC)cc1 was read as miR-122 sensor inactive, INS-1E GSIS act 61.9, Env fusion inh inactive, Ecoli rRNA inh inactive and CFTR F508del cor inactive.
Screening CC(C#N)Sc1nc2ccccc2c(=O)n1-c1ccccc1 (centres undefined) returned Cneo AK release inactive, miR-122 sensor inactive, INS-1E GSIS act inactive, Ecoli rRNA inh -22.4 and CFTR F508del cor inactive.
`CSc1ncccc1C(=O)OCC(=O)Nc1ccc(C)c(S(=O)(=O)N2CCOCC2)c1` gave Cneo AK release inactive, miR-122 sensor inactive, Env fusion inh 76.0, Ecoli rRNA inh inactive and CFTR F508del cor inactive.
Screening Cc1ccc(OCc2nnc(SCc3ccc(C#N)cc3)n2-c2ccc(C)cc2)cc1 returned Cneo AK release inactive, INS-1E GSIS act inactive and Env fusion inh 65.
C/C=C/c1ccc([C@@H]2[C@H](CO)N(C(=O)CC)C23CN(S(C)(=O)=O)C3)cc1 was read as INS-1E GSIS act inactive, Ecoli rRNA inh inactive and CFTR F508del cor inactive.
Screening COc1ccc(C(=O)NC(=S)NNC(=O)c2c(-c3ccccc3)noc2C)cc1OC returned Cneo AK release inactive, miR-122 sensor inactive, Env fusion inh inactive, Ecoli rRNA inh inactive and CFTR F508del cor inactive.
For CCCNC(=O)Nc1ccc2c(c1)C(=O)N(C)[C@@H]1CC[C@@H](CC(=O)NCCCN(C)C)O[C@@H]1CO2 the results were Cneo AK release inactive, miR-122 sensor inactive, INS-1E GSIS act inactive, Ecoli rRNA inh inactive and CFTR F508del cor inactive.
Cc1noc(NS(=O)(=O)c2ccc(NC(=O)CSc3nc4c(cc3C#N)CCCC4)cc2)c1C was read as Cneo AK release inactive, miR-122 sensor inactive, INS-1E GSIS act inactive, Env fusion inh inactive, Ecoli rRNA inh -25 and CFTR F508del cor inactive.
For C/C=C/c1cnc2c(c1)C(=O)N([C@@H](C)CO)C[C@H](C)[C@@H](CN(C)C(=O)NC1CCCCC1)O2 the results were Cneo AK release inactive, miR-122 sensor inactive, INS-1E GSIS act inactive, Env fusion inh inactive, Ecoli rRNA inh inactive and CFTR F508del cor inactive.
`COc1ccccc1CNC(=O)C[C@@H]1CC[C@H]2[C@@H](COC[C@@H](O)CN2C(=O)Nc2ccccc2)O1` gave Cneo AK release inactive, miR-122 sensor inactive, INS-1E GSIS act inactive, Ecoli rRNA inh inactive and CFTR F508del cor inactive.
Screening COc1cccc(-c2ncc3ccccc3c2COC(=O)N(C)C)c1 returned Cneo AK release inactive, miR-122 sensor inactive, INS-1E GSIS act inactive, Env fusion inh 61.3, Ecoli rRNA inh inactive and CFTR F508del cor inactive.
Screening C=CC[C@H](CC(=O)N(CCO)Cc1ccccc1)C(=O)N[C@H](COC(=O)[C@@H](CC=C)Cc1ccc(F)cc1)C(C)(C)C returned Cneo AK release inactive, miR-122 sensor inactive, INS-1E GSIS act inactive, Env fusion inh inactive, Ecoli rRNA inh inactive and CFTR F508del cor inactive.
